# Measured values taken from ChEMBL document CHEMBL4819088, “Synthesis and in vivo screening of isosteviol derivatives as new cardioprotective agents” (2021).
# Active and inactive are the calls of the source. The calls are words filed in the database; no cut-off is given here.
# Tests used:
# [1] = organism: Danio rerio; assay: Prevention of doxorubicin-induced Zebrafish mortality assessed as survival rate at 40 uM incubated for 48 hrs by inverted fluorescence microscopy (reference value: 52%); assay type: functional
# [2] = organism: Danio rerio; assay: Prevention of doxorubicin-induced Zebrafish mortality assessed as survival rate at 5 uM incubated for 48 hrs by inverted fluorescence microscopy (reference value: 52%); assay type: functional
# [3] = organism: Danio rerio; assay: Prevention of doxorubicin-induced Zebrafish mortality assessed as survival rate at 15 uM incubated for 48 hrs by inverted fluorescence microscopy (reference value: 52%); assay type: functional
# [4] = system: Danio rerio; assay: Cardioprotective activity in (cmlc2:GFP) transgenic Zebrafish assessed as reduction in doxorubicin-induced cardiac edema measured after 48 hrs; assay type: functional, organism-based
# [5] = organism: Danio rerio; assay: Cardioprotective activity in (cmlc2:GFP) transgenic Zebrafish assessed as prevention of doxorubicin-induced heart shape change measured after 48 hrs; assay type: functional, organism-based
# [6] = organism: Danio rerio; assay: Cardioprotective activity in (cmlc2:GFP) transgenic Zebrafish assessed as reduction in doxorubicin-induced cardiac impairment measured after 48 hrs; assay type: functional, organism-based
# Procedure, shortened: (§1)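 Tg(cmlc2:GFP) embryos, 24 hpf, 20 per well, exposed to DOX (80 μM) with or without test compound at its optimum concentration for 48 h. At 72 hpf, heart rate, fractional shortening, stroke volume and cardiac output were derived from fluorescence imaging of atrium and ventricle. Mean ± S.D., n = 4.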
# [7] = organism: Danio rerio; assay: Cardioprotective activity against doxorubicin-induced (cmlc2:GFP) transgenic Zebrafish assessed as protection of heart measured after 48 hrs; assay type: functional, organism-based; conditions: dose 20-60 µM; procedure, shortened: as §1
# [8] = organism: Danio rerio; assay: Cardioprotective activity against doxorubicin-induced (cmlc2:GFP) transgenic Zebrafish assessed as protection of heart function loss measured after 48 hrs; assay type: functional, organism-based; conditions: dose 20-60 µM; procedure, shortened: as §1
# [9] = organism: Danio rerio; assay: Prevention of doxorubicin-induced Zebrafish mortality assessed as increase in survival rate incubated for 48 hrs by inverted fluorescence microscopy; assay type: functional, organism-based; conditions: dose 5-40 µM
# Procedure, shortened: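 Wild-type embryos, 24 hpf, 20 per well in 1 mL egg water, exposed to DOX (100 μM) with or without test compound (5, 15, 40 μM) for 48 h. Survival scored at 96 hpf by inverted fluorescence microscopy; no motion on touch, or loss of atrial and ventricular contractility, counted as dead. Mean ± S.D., n = 4.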
# [10] = organism: Danio rerio; assay: Cardioprotective activity against Zebrafish assessed as reduction in doxorubicin-induced increase in Cardiac troponin T mRNA level by qRT-PCR analysis; assay type: functional, organism-based; conditions: dose 20-40 µM
# Procedure, shortened: (§2)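 Zebrafish embryos, either controls or exposed to doxorubicin with or without test compound. ANP and cTnT mRNA levels measured relative to control. Mean ± S.D., n = 4.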
# [11] = organism: Danio rerio; assay: Cardioprotective activity against Zebrafish assessed as reduction in doxorubicin-induced increase in natriuretic peptide mRNA level by qRT-PCR analysis; assay type: functional, organism-based; conditions: dose 20-40 µM; procedure, shortened: as §2
# [12] = system: H9c2; assay: Cardioprotective activity against doxorubicin-induced rat H9c2 cells assessed as protection of cell damage measured after 48 hrs by CCK8 assay; assay type: functional, cell-based; conditions: dose 0.5-12.5 µM
# Procedure, shortened: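 H9c2 cells grown in DMEM with 10% FBS and penicillin/streptomycin at 37 °C, 5% CO2, used at 70% confluence. Exposed to DOX (10 μM) with or without test compound (0.5–12.5 μM) for 48 h. CCK-8 (0.5 mg/mL) then added for 4 h to read viability.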
# [13] = system: H9c2; assay: Cardioprotective activity against rat H9c2 cells assessed as inhibition of doxorubicin-induced ROS production preincubated for 48 hrs followed by loading with DCFDA dye for 40 mins by DCF-DA probe based fluorescence assay; assay type: functional, cell-based; conditions: dose 1-10 µM
# Procedure, shortened: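 H9c2 cells exposed for 48 h with or without test compound, then loaded with DCFH-DA (5 μM final, in DMEM) for 40 min at 37 °C. Cells washed three times with PBS; DCF fluorescence read by confocal microscopy as the ROS level. Mean ± S.D., n = 3.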
# [14] = system: H9c2; assay: Cardioprotective activity against rat H9c2 cells assessed as inhibition of doxorubicin-induced mitochondrial membrane potential loss incubated for 48 hrs by JC1 staining based confocal microscopy; conditions: dose 1-10 µM
Structure (SMILES),Activity [1],Activity [2] [%],Activity [3],also measured
COc1ccc(C(=O)OC[C@@H]2[C@@H](O)[C@@]3(C)CC[C@H]4[C@]5(C)CCC[C@@](C)(C(=O)O)[C@H]5CC[C@@]24C3)cc1OC,>70%,,,
C[C@]12CC[C@H]3[C@]4(C)CCC[C@@](C)(N)[C@H]4CC[C@@]3(C1)[C@H](CO)[C@H]2O,inactive,,,
CC(=O)OC[C@@H]1C(=O)[C@@]2(C)CC[C@H]3[C@]4(C)CCC[C@@](C)(C(=O)O)[C@H]4CC[C@@]13C2,inactive,,,
COC(=O)[C@]1(C)CCC[C@@]2(C)[C@@H]3CC[C@@]4(C)C[C@]3(CC[C@@H]21)CC4=O,60%,,,
C[C@]12CC[C@H]3[C@]4(C)CCC[C@@](C)(C(=O)O)[C@H]4CC[C@@]3(C1)[C@H](COC(=O)C1CCCCC1)C2=O,inactive,,,
COc1ccc(C(=O)OC[C@@H]2[C@@H](O)[C@@]3(C)CC[C@H]4[C@]5(C)CCC[C@@](C)(N)[C@H]5CC[C@@]24C3)c(OC)c1OC,Active,,,
C=C1C(=O)[C@@]2(C)CC[C@@H]3[C@]1(CC[C@H]1[C@@]3(C)CCC[C@@]1(C)C(=O)O)C2,26%,50,38%,
COc1ccc(C(=O)OC[C@@H]2[C@@H](O)[C@@]3(C)CC[C@H]4[C@]5(C)CCC[C@@](C)(N)[C@H]5CC[C@@]24C3)cc1,Active,,,
C[C@]12CC[C@H]3[C@]4(C)CCC[C@@](C)(C(=O)O)[C@H]4CC[C@@]3(C1)[C@H](CO)[C@H]2O,60%,60,60%,
COc1ccc(CC(=O)OC[C@@H]2[C@@H](O)[C@@]3(C)CC[C@H]4[C@]5(C)CCC[C@@](C)(C(=O)O)[C@H]5CC[C@@]24C3)cc1,>70%,,,
C[C@@]12CC[C@@H]3[C@@](CC[C@H]4[C@@]3(C)CCC[C@@]4(C)C(=O)O)(CC1=O)C2 [ISOSTEVIOL],inactive,57,inactive,Activity [4]: Dose-Dependent Effect; Activity [5]: Dose-Dependent Effect; Activity [6]: Dose-Dependent Effect; Activity [7]: Dose-Dependent Effect; Activity [8]: Dose-Dependent Effect
C[C@@H]1CC(=O)NN=C1c1ccc(NN=C(C#N)C#N)cc1 [LEVOSIMENDAN],74%,58,69%,Activity [9]: Dose-Dependent Effect
Cc1ccc(S(=O)(=O)OC[C@@H]2C(=O)[C@@]3(C)CC[C@H]4[C@]5(C)CCC[C@@](C)(C(=O)O)[C@H]5CC[C@@]24C3)cc1,60%,60,60%,
COc1ccc(C(=O)OC[C@@H]2C(=O)[C@@]3(C)CC[C@H]4[C@]5(C)CCC[C@@](C)(C(=O)O)[C@H]5CC[C@@]24C3)cc1OC,Active,,,Activity ([1]; record 2): >70%
C[C@@]12CC[C@@H]3[C@@](CC[C@H]4[C@@]3(C)CCC[C@@]4(C)N)(CC1=O)C2,,85,,Activity [9]: Dose-Dependent Effect; Activity [4]: Dose-Dependent Effect; Activity [5]: Dose-Dependent Effect; Activity [6]: Dose-Dependent Effect; Activity [7]: Dose-Dependent Effect; Activity [8]: Dose-Dependent Effect
COc1cc(C(=O)OC[C@@H]2[C@@H](O)[C@@]3(C)CC[C@H]4[C@]5(C)CCC[C@@](C)(N)[C@H]5CC[C@@]24C3)cc(OC)c1OC,Active,,,
COc1cc(C(=O)OC[C@@H]2C(=O)[C@@]3(C)CC[C@H]4[C@]5(C)CCC[C@@](C)(N)[C@H]5CC[C@@]24C3)cc(OC)c1OC,87%,,,Activity [9]: Dose-Dependent Effect; Activity [4]: Dose-Dependent Effect; Activity [5]: Dose-Dependent Effect; Activity [6]: Dose-Dependent Effect; Activity [7]: Dose-Dependent Effect; Activity [8]: Dose-Dependent Effect
COc1cccc(C(=O)OC[C@@H]2C(=O)[C@@]3(C)CC[C@H]4[C@]5(C)CCC[C@@](C)(C(=O)O)[C@H]5CC[C@@]24C3)c1OC,70%,,,
COc1ccc(C(=O)OC[C@@H]2[C@@H](O)[C@@]3(C)CC[C@H]4[C@]5(C)CCC[C@@](C)(C(=O)O)[C@H]5CC[C@@]24C3)cc1,>70%,,,
COc1ccc(C(=O)OC[C@@H]2C(=O)[C@@]3(C)CC[C@H]4[C@]5(C)CCC[C@@](C)(N)[C@H]5CC[C@@]24C3)c(OC)c1OC,98%,,,Activity [9]: Dose-Dependent Effect; Activity [4]: Dose-Dependent Effect; Activity [5]: Dose-Dependent Effect; Activity [6]: Dose-Dependent Effect; Activity [7]: Dose-Dependent Effect; Activity [8]: Dose-Dependent Effect; Activity [10]: Dose-Dependent Effect; Activity [11]: Dose-Dependent Effect; Activity [12]: Dose-Dependent Effect; Activity [13]: Dose-Dependent Effect; Activity [14]: Dose-Dependent Effect
C[C@@]12CC[C@@H]3[C@@](CC[C@H]4[C@@]3(C)CCC[C@@]4(C)C(=O)OCc3ccccc3)(CC1=O)C2,,60,,
C[C@]12CC[C@H]3[C@]4(C)CCC[C@@](C)(C(=O)O)[C@H]4CC[C@@]3(C1)[C@H](COC(=O)C1CCCCC1)[C@H]2O,inactive,,,
C[C@]12CC[C@H]3[C@]4(C)CCC[C@@](C)(N)[C@H]4CC[C@@]3(C1)[C@H](COC(=O)c1cccnc1)[C@H]2O,Active,,,
COc1ccc(C(=O)OC[C@@H]2C(=O)[C@@]3(C)CC[C@H]4[C@]5(C)CCC[C@@](C)(C(=O)O)[C@H]5CC[C@@]24C3)c(OC)c1OC,77%,77,77%,Activity [9]: Dose-Dependent Effect; Activity [4]: Dose-Dependent Effect; Activity [5]: Dose-Dependent Effect; Activity [6]: Dose-Dependent Effect; Activity [7]: Dose-Dependent Effect; Activity [8]: Dose-Dependent Effect
COc1cc(C(=O)OC[C@@H]2C(=O)[C@@]3(C)CC[C@H]4[C@]5(C)CCC[C@@](C)(C(=O)O)[C@H]5CC[C@@]24C3)cc(OC)c1OC,68%,68,68%,Activity [9]: Dose-Dependent Effect; Activity [4]: Dose-Dependent Effect; Activity [5]: Dose-Dependent Effect; Activity [6]: Dose-Dependent Effect; Activity [7]: Dose-Dependent Effect; Activity [8]: Dose-Dependent Effect
COc1ccc(COC(=O)[C@]2(C)CCC[C@@]3(C)[C@@H]4CC[C@@]5(C)C[C@]4(CC[C@@H]32)CC5=O)cc1,,,60%,
COc1cccc(C(=O)OC[C@@H]2[C@@H](O)[C@@]3(C)CC[C@H]4[C@]5(C)CCC[C@@](C)(N)[C@H]5CC[C@@]24C3)c1OC,Active,,,
Cc1ccc(S(=O)(=O)OC[C@@H]2[C@@H](O)[C@@]3(C)CC[C@H]4[C@]5(C)CCC[C@@](C)(C(=O)O)[C@H]5CC[C@@]24C3)cc1,60%,60,60%,
CC(=O)OC[C@@H]1[C@@H](O)[C@@]2(C)CC[C@H]3[C@]4(C)CCC[C@@](C)(C(=O)O)[C@H]4CC[C@@]13C2,inactive,,,
